Measurements collected from several papers.
Compare with care: the assays were run in different laboratories.
TYK2: Non-receptor tyrosine-protein kinase TYK2 (TYK2, Homo sapiens, UniProt P29597)
MC1R: Melanocyte-stimulating hormone receptor (MC1R, Homo sapiens, UniProt Q01726)
TAOK1: Serine/threonine-protein kinase TAO1 (TAOK1, Homo sapiens, UniProt Q7L7X3)

With C#Cc1cc(-c2cc(Nc3nc(N[C@@H](C)c4ccc(F)cn4)ncc3Cl)n[nH]2)ccc1C=O the inhibition was 67.2% (TYK2; enzyme activity, inhibitor; 0.2 µM).
With CCCC[C@H](NC(C)=O)C(=O)N[C@@H](C)C(=O)N[C@@H](Cc1c[nH]cn1)C(=O)N[C@@H](Cc1ccccc1)C(=O)N[C@@H](CCCNC(=N)N)C(=O)N[C@H](Cc1c[nH]c2ccccc12)C(=O)N[C@@H](CC(=O)O)C(=O)N[C@@H](CCCNC(=N)N)C(=O)N[C@@H](Cc1ccccc1)C(=O)N[C@@H](C(=O)N1CCC[C@@H]1C(N)=O)C(C)C the Emax was 100% (MC1R; cAMP, agonist).
Cc1cc(S(=O)(=O)N[C@H]2CC[C@H](CN3CCN(c4ccc(C5CCC(=O)NC5=O)cc4F)CC3)CC2)ccc1Nc1ncc(C(F)(F)F)c(N2CCC[C@](C)(O)C2)n1 (some centres unmarked) gave a remaining binding of 72% (TAOK1; binding, competition with immobilised ligand; 1 µM).
The remaining binding of N#Cc1ccc(NC(=O)Nc2ccccc2)cc1 is reported as 9.7% (SRSF protein kinase 3 (SRPK3, Homo sapiens, UniProt Q9UPE1); cell-free assay, competition with immobilised ligand; 25 µM).
Cc1cc(O)c(-c2ccc([C@@H](C)CN(C)C)cc2)c2c1[nH]c(=O)c1sccc12 has an inhibition of 7.11% (Wee1-like protein kinase (WEE1, Homo sapiens, UniProt P30291); enzyme activity, inhibitor; 0.1 µM).
NC/C(=C\F)COc1cccc(Cn2c(=S)[nH]c(=O)c3[nH]cnc32)c1 has an inhibition of under 50% (Neuropeptide Y receptor type 1 (NPY1R, Homo sapiens, UniProt P25929); ligand displacement, radioligand; 10 µM).
CC(=O)N[C@@H](CCCNC(=N)N)C(=O)N[C@H]1CSSC[C@@H](C(N)=O)NC(=O)[C@H](Cc2c[nH]c3ccccc23)NC(=O)[C@H](CCCNC(=N)N)NC(=O)[C@@H](Cc2ccccc2)NC(=O)[C@H](Cc2c[nH]cn2)NC(=O)[C@@H](C)NC1=O has an Emax of 88% (Melanocortin receptor 3 (MC3R, Homo sapiens, UniProt P41968); cAMP, agonist; CHO-K1).
For CCN1/C(=C/C(C)=O)Sc2ccc(F)cc21, the inhibition was 0% (Type-1 angiotensin II receptor (AGTR1, Homo sapiens, UniProt P30556); ligand displacement, radioligand; 10 µM).
Cc1cc2c(C(N)=O)c(N)n(-c3c(C)ccc(O)c3C)c2nc1C has an inhibition of 100% (Serine/threonine-protein kinase B-raf (BRAF, Homo sapiens, UniProt P15056); enzyme activity, inhibitor, ADP detection; 10 µM).
C1=C/COCc2cc(ccc2OCCN2CCCC2)Nc2nccc(n2)-c2cccc(c2)COC/1 gave a remaining binding of 100% (Protein kinase C delta type (PRKCD, Homo sapiens, UniProt Q05655); binding; 0.1 µM).
For CCCC[C@H](NC(C)=O)C(=O)N[C@H]1CC(=O)NCCCC[C@@H](C(=O)N2CCC[C@@H]2C(=O)N[C@@H](C(=O)N2CCC[C@@H]2C(N)=O)C(C)C)NC(=O)[C@H](Cc2c[nH]c3ccccc23)NC(=O)[C@H](CCCNC(=N)N)NC(=O)[C@@H](Cc2ccccc2)NC(=O)[C@@H]2CCCN2C1=O, the Emax was 102% (MC1R; cAMP, agonist).
COc1ccc2oc(-c3ccc4nc(N)oc4c3)c/c(=N\c3ccccc3NC(=O)CCN)c2c1 has a remaining binding of 111% (TYK2; binding; 1 µM).
With CCCCC(=O)Nc1ccc(-c2ccc3ncn(CCC)c(=O)c3c2)cn1 the remaining binding was 85% (Calcium/calmodulin-dependent protein kinase type 1B (PNCK, Homo sapiens, UniProt Q6P2M8); binding, competition with immobilised ligand; 0.5 µM).
The remaining binding of CNS(=O)(=O)c1ccc(Nc2ncc(C(F)(F)F)c(N3CCC[C@](C)(O)C3)n2)c(C)c1 is reported as 5.3% (TAOK1; binding, competition with immobilised ligand; 1 µM).
